S100A4 inh HTS: blocks human S100A4 binding to myosin IIA peptide; P26447; 360,000 tested, 0.14% active; S100A4/TAMRA-MyoIIA peptide fluorescence polarization; inhibition, % at 10.7 µM;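 active = mean inhibition of at least 70% across replicates, with every replicate also reaching that level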
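System – human S100A4 monomer protein, biochemical binding assay · Buffer or medium – Calcium-containing HEPES buffer, pH 7.2 · Timing – 5 min between mix addition and reading · Also added – TAMRA-labelled myosin IIA heavy-chain peptide probe, 5 nM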
CAL PDZ FP-1: human CAL PDZ-peptide interaction inhibition | inhibition, % at 20 µM | 330,000 tested, 0.02% active | purified CAL PDZ, TMR-peptide fluorescence polarization, 1 h;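 active = highest replicate inhibition of at least 40%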
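Material – purified CerCALP PDZ construct · Detection – FP readout, S and P plane fluorescence · Measure – percent inhibition from loss of millipolarization · Controls – unlabelled peptide for full inhibition, DMSO wells as neutral · Probe or stimulus – TMR-labelled reporter peptide T*-PRC34 bound in PDZ groove · Times – 1 h at RT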
Statin myotox sup: suppressors of simvastatin-induced myotoxicity in C2C12 myotubes; rescue of ATP level, % at 7.49 µM; ATP luminescence, 48 h; scaled: DMSO 0, geranylgeraniol control 100; 330,000 tested, 0.78% active;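 active = mean ATP rescue above about 67%, or every replicate alone reaching that limit, limit read from the data, passing the limit was not always enough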;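 note: myotubes were challenged with 10 µM simvastatin during compound exposure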
CDK5 p35 inh: inhibitors of human CDK5/p35 kinase. Recombinant CDK5/p35, ADP-Glo luminescence, 60 min. inhibition, % at 10 µM. 330,000 tested, 0.01% active;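 active = highest replicate inhibition of at least 50% and at least 75% of replicates reaching 50%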
Target sequence (Q00535 whole entry, looked up): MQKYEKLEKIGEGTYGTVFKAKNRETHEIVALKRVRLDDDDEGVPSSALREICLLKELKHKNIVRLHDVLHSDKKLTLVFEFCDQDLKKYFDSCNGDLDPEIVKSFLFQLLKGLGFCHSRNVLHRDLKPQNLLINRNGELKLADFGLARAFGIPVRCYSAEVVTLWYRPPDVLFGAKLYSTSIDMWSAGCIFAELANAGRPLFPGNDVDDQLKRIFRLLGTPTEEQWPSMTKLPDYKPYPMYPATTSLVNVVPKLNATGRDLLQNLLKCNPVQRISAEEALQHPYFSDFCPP
Target sequence (Q15078 whole entry, looked up): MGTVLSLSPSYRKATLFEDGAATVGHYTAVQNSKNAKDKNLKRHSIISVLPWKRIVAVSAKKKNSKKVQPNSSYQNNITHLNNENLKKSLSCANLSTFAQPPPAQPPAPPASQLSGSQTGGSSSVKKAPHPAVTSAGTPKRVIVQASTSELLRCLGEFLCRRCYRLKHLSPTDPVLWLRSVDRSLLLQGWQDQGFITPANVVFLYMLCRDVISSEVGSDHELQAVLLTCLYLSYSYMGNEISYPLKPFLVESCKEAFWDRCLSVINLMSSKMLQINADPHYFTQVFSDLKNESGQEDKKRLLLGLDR
dFosB act: enhances mouse delta FosB homodimer DNA binding | P13346 | purified delta FosB, TAMRA-CDK5 oligo fluorescence polarization; percent of positive-control signal above neutral wells | activation, % at 25 µM | 340,000 tested, 0.99% active | AID 493131;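 active = mean activation above about 17%, with every replicate also reaching it, limit read from the data, passing the limit was not always enough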
CAL PDZ FP-2: CAL PDZ (human) peptide binding inhibition; Q9HD26; purified CAL PDZ, TMR-peptide fluorescence polarization, 1 h; inhibition, % at 24.9 µM; 300,000 tested, 0.92% active; AID 602252;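 active = mean inhibition of at least 30% with at least half of replicates also reaching 30%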
A number is an active result; 0 = inactive; - = no result given. Hits are enriched below; roughly 2% of the tested compounds scored in any of these assays.

SMILES	S100A4 inh HTS	CAL PDZ FP-1	Statin myotox sup	CDK5 p35 inh	dFosB act	CAL PDZ FP-2
Cn1nc(-c2ccccc2)c(N2CCCCC2)cc1=O	0	0	-	0	0	0
CCOc1ccc(S(=O)(=O)NN)cc1	-	-	96.1	0	0	0
COCCNC(=O)c1ccccc1NC(=O)c1ccccc1N(C)S(=O)(=O)c1ccc(C)cc1	-	0	0	0	0	0
Cc1ccc(S(=O)(=O)N2CCOCC2)cc1C(=O)NC1CCCCC1	-	-	71	0	0	0
CCN1C(=O)/C(=C2/C=Cc3ccccc3N2C)OC1=S	-	0	117.9	0	0	0
COc1ccccc1-c1ccc2c(c1)[C@@H]1C[C@H]3[C@@H](CN1CC2)[C@H](C)ON3C	0	-	-	-	-	-
CS(=O)(=O)c1ccc2nc(NC(=O)c3ccccc3)sc2c1	0	0	0	0	0	0
O=C(CCCCCn1c(=O)[nH]c2ccsc2c1=O)NCc1ccc(F)cc1	-	0	120.2	0	0	0
N#CC1C(=O)NC(=O)C(C#N)C12CCCCC2 (stereo unspecified)	0	-	-	-	-	-
N#Cc1c2n(c3c(=O)n(Cc4ccccc4)cnc13)CCCC2	0	0	0	0	0	0
CC1CCCN(C(=O)CCCNC(=O)c2ccc(Cl)cc2)C1 (stereo unspecified)	0	0	-	0	0	-
O=C(Cc1ccccc1)NNC1=NS(=O)(=O)c2ccccc21	0	0	0	0	0	0
O=C(NC(N1CCOCC1)C(Cl)(Cl)Cl)c1ccc(F)cc1 (stereo unspecified)	0	0	-	0	0	76
COC(=O)c1ccc(CSc2nnc(Nc3ccc(C)cc3)s2)o1	-	0	95.1	0	0	0
O=C(Nc1ccc(C(F)(F)F)cc1-c1ccccc1)c1ccccc1	-	0	0	0	0	0
Cc1cccc(NC(=O)c2cc(-c3cc(Cl)ccc3O)n[nH]2)c1	-	0	0	0	0	0
N#CC1C(=O)NC(=O)CC12CCCCC2 (stereo unspecified)	0	0	0	0	0	80
O=C(CSC1=Nc2ccccc2C2CC=NN12)NCc1ccco1 (stereo unspecified)	0	0	97.7	0	0	0
O=C(CCCCn1c(=O)[nH]c2ccccc2c1=O)NCCC1=CCCCC1	-	0	0	0	0	83.3
COc1ccc(CCN(C)C(=O)C2CCN(Cc3cccc(OC)c3OC)CC2)cc1OC	0	0	0	0	0	37
COc1ccc(/C=N/n2c(=O)[nH]c3c([nH]c4ccc(C)cc43)c2=O)cc1CN1CCOCC1	0	0	-	0	0	-
CCOC(=O)C1CCN(S(=O)(=O)c2ccc(C(C)=O)cc2)CC1	-	0	0	0	0	0
COc1ccc(Cc2nnc(Nc3ccccc3)s2)cc1Br	0	0	76.9	0	0	0
CCOc1ccc(NC(=O)CN(C)C(=O)c2ccc3nc(CC)c(CC)nc3c2)cc1OCC	0	0	0	0	0	39
C#CCOCCOCCOCCNc1nc(N2CCN(C(=O)[C@H](CCCCN)n3cc([C@@H](N)CC(C)C)nn3)CC2)nc(N2CCN(C(=O)[C@H](Cc3cc4ccccc4[nH]3)n3cc([C@@H](N)Cc4ccc(O)cc4)nn3)CC2)n1	-	0	0	0	59	0
SMILES	S100A4 inh HTS	CAL PDZ FP-1	Statin myotox sup	CDK5 p35 inh	dFosB act	CAL PDZ FP-2
COc1ccccc1CN1[C@H](CO)[C@H]2c3ccccc3N(C(=O)C3CCOCC3)C[C@H]21	0	-	0	-	-	-
Cc1sc2nc(CN3CCN(c4ccc(O)cc4)CC3)[nH]c(=O)c2c1C	0	0	-	0	0	45
CCc1ccc2nc(N(CCCN(C)C)C(=O)c3ccc(S(=O)(=O)N4CCCC4)cc3)sc2c1	0	0	-	0	0	0
Cc1nn(-c2ccccc2)c(C)c1NC(=O)COC(=O)c1ccc(Cl)c(S(N)(=O)=O)c1	0	0	0	0	0	64.8
O=C(/C=C/c1ccccc1Cl)NCc1ccccc1	-	0	144.8	0	0	0
O=C(c1ccc(Cl)cc1)c1cnc(-c2ccccc2)s1	-	0	0	0	0	0
O=C(Nc1ccc(S(=O)(=O)N2CCOCC2)cc1)c1cc(-c2cc(Cl)ccc2O)n[nH]1	0	0	0	0	0	0
COc1ccc(S(=O)(=O)N(Cc2cccs2)C2CCCC2)cc1	-	0	106	0	0	0
Cc1cc(C)c(NC(=O)Cn2nnc(C(=O)NCCc3ccccc3)c2N)c(C)c1	-	0	0	0	0	0
CCCNC(=O)N1C[C@H]2[C@@H](c3ccccc31)[C@H](CO)N2C(=O)Nc1ccc(F)cc1	0	-	0	-	-	-
COc1ccc(/C=N/N=C2/NC(=O)C(CC(=O)NC(N)=O)S2)cc1 (stereo unspecified)	0	0	-	0	19.1	49.1
O=C(Nc1nc(NC(=O)c2ccco2)n(-c2ccccc2)n1)c1ccccc1	-	0	94.2	0	0	0
O=C(N[C@@H](Cc1c[nH]c2ccccc12)C(=O)O)C1CCN(S(=O)(=O)c2cccs2)CC1	0	-	0	0	0	70.6
Cc1cccc(NC(=O)C2CCCN(S(=O)(=O)c3ccc4[nH]c(=O)ccc4c3)C2)c1 (stereo unspecified)	0	0	0	0	44.6	-
CCOc1cc(C)c(Cl)cc1S(=O)(=O)N(CC)CC	-	0	0	0	0	74
O=C(C[C@@H]1CC[C@H]2[C@@H](COC[C@H](O)CN2CCC(F)(F)F)O1)NCC1CC1	0	-	0	-	-	-
CCCN(C)C[C@H]1Oc2cc(C#CC(C)C)ccc2S(=O)(=O)N([C@H](C)CO)C[C@@H]1C	0	-	-	-	-	-
O=C(Nc1cccc(Br)c1)c1cc(=O)c2ccccc2o1	0	0	0	0	0	0
COc1ccc(C(C[N+](=O)[O-])c2c(-c3ccccc3)cc3ccccn23)cc1 (stereo unspecified)	-	0	0	0	0	84.7
O=c1c2cnn(-c3ccc(F)cc3)c2ncn1Cc1ccc(F)cc1	-	0	0	0	0	0
O=C(NCCN1CCc2ccccc2C1)C1CC(=O)N(C2CCCC2)C1 (stereo unspecified)	-	0	-	0	0	0
CC(C)(C)OC(=O)N1CCC(C(=O)N[C@@H](Cc2c[nH]c3ccccc23)C(=O)O)CC1	0	-	0	0	0	0
NS(=O)(=O)c1ccc(CNC(=O)/C=C/c2c(F)cccc2Cl)cc1	0	0	-	0	0	69.8
CC(C)(C)OC(=O)N1CCC(C(=O)N[C@@H](Cc2ccccc2)C(=O)O)CC1	-	0	115	0	0	0
O=[N+]([O-])c1ccc(/C=C/c2ccc3ccccc3n2)cc1	0	0	0	0	0	0
CCCNC(=O)c1onc(CSc2ccc(Cl)cc2)c1C(=O)NCCC(C)C	0	0	75.2	0	0	0
N#Cc1c2n(c3c(=O)n(Cc4ccc(Cl)cc4)cnc13)CCCCC2	-	0	95	0	0	0
O=C(COc1ccc(Br)cc1)Nc1ccccc1C(=O)N1CCOCC1	0	0	0	0	0	0
Cc1ccc(Cl)cc1NC(=O)c1cnn2c1NC(c1ccco1)CC2C(F)(F)F (stereo unspecified)	-	0	0	0	0	-
C=CCNC(=O)C(C#N)c1nc2ccccc2nc1N1CCCCCC1 (stereo unspecified)	-	0	86	0	0	0

Screens (PubChem BioAssay)
